Results of several laboratories.
Compare with care: the assays were run in different laboratories.
Target: Cytochrome P450 2C9 (CYP2C9, Homo sapiens, UniProt P11712)
Observed: enzyme activity
Action: inhibitor

With `Cc1cc2c(F)c(Oc3ncnn4cc(OC[C@@H](C)O)c(C)c34)ccc2[nH]1` the IC50 was 1.39 µM (fluorescence; 15 min).
For `Nc1nc(N)c2nc(CNc3ccc(C(=O)NCCc4ccccc4)cc3)cnc2n1`, the IC50 was 18.6 µM (luciferase).
For `C[C@@H](c1ccc2nccn2c1)n1nnc2ncc(-c3cnn(C)c3)nc21`, the IC50 was 4.7 µM (human, liver microsomes; pH 7.4).
For `COc1ccc2c(Cc3ccccc3F)c3n(c(=O)c2c1OC)CCc1cc2c(cc1-3)OCO2`, the IC50 was > 10 µM.
For `Cc1cc(C)c2c(c1)[C@@H](N(Cc1cc(C(F)(F)F)cc(C(F)(F)F)c1)c1nnn(C)n1)CCCN2C[C@H]1CC[C@H](C(=O)O)CC1`, the Ki was 0.57 µM (human, liver microsomes; pH 7.4).
`C=CC(=O)Nc1cc(Nc2nccc(Nc3cc(Cl)c(F)cc3C(C)(C)O)n2)c(OC)cc1N1CC[C@@H](N(C)C)C1` gave an IC50 of > 30 µM (human, liver microsomes).
The IC50 of `CCCOC(=O)C1CCN(C(=O)c2ccc(N(C)Cc3cnc4nc(N)nc(N)c4n3)cc2)CC1` is reported as 5.5 µM (luciferase).
`COc1ccn2c(Nc3ccccc3F)c(-c3ccncn3)nc2c1` has an IC50 of 0.41 µM.
With `CCc1cc(/C(C)=N/OCc2ccc(C3CCCCC3)c(C(F)(F)F)c2)ccc1CN1CC(C(=O)O)C1` the IC50 was ~1.3 µM (human, liver microsomes; 20 min).
`Cc1ccc2nc(-c3ccccc3)c(CNc3ccc(F)cc3)n2c1` has an IC50 of 0.41 µM.
`Nc1nc(N)c2nc(CNc3ccc(C(=O)c4ccccc4)cc3)cnc2n1` has an IC50 of 25.1 µM (luciferase).
`COc1ccc2c(Cc3ccccc3F)c3[n+](cc2c1OC)CCc1cc2c(cc1-3)OCO2` has an IC50 of > 10 µM.
The IC50 of `O=C(NCCN1CCCC1)c1cc(-c2ccc(CN3CCOCC3)cc2)nc2ccc(F)cc12` is reported as > 100 µM (human, liver microsomes).
`Ic1ccc(CSCn2ccnc2)cc1` has an IC50 of 0.155 µM (MFC; 30 min, pH 7.4).
`C[C@H]1CN(c2n[nH]c3nc(N[C@H]4CC[C@H](NS(=O)(=O)CCC(F)(F)F)CC4)ncc23)CCO1` has an IC50 of > 100 µM.
